Here are results for eleven compounds from ChEMBL document CHEMBL1148192, “Nagelamides A-H, new dimeric bromopyrrole alkaloids from marine sponge Agelas species” (J Nat Prod, 2004).

The test system of experiment [1] is Micrococcus luteus. The experiment is described as follows: Antimicrobial activity against Micrococcus luteus. It counts as functional. Summed up: (§1)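 Microbroth dilution method in BHI medium.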
The subject of experiment [2] is Bacillus subtilis. Description: Antimicrobial activity against Bacillus subtilis. In kind it is functional. The method, boiled down:
as §1

Experiment [3] deals with Escherichia coli. The experiment is described as follows: Antimicrobial activity against Escherichia coli. It counts as functional. Summed up:
as §1

Experiment [4] is described as follows: Inhibition of protein phosphatase 2A in african green monkey COS7 cells. It counts as cell-based, Chlorocebus aethiops. To be noted: cos-7. The method, boiled down:
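PP2A activity was measured in COS-7 cell extract. Cells were lysed at 4 °C in hypotonic Tris-HCl pH 7.5 buffer with DTT, EGTA and protease inhibitors, then centrifuged at 20000g. Extract at 5 μg/mL protein was preincubated with compound for 10 min at 30 °C. Activity was taken as the okadaic acid (1 nM)-sensitive portion, run in triplicate and reported as the mean.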

Each structure is given as a SMILES string. Converted amounts (≈) assume the structure as drawn. A value given as a limit tells only on which side of the number the result lay.

As usually defined, the MIC is the least concentration at which growth counts as inhibited. As a reminder, the IC50 is the point on the concentration scale where inhibition reaches its midpoint.

For `Nc1nc([C@@H]2c3[nH]c(N)nc3C[C@H](CNC(=O)c3cc(Br)c[nH]3)[C@H]2CNC(=O)c2cc(Br)c[nH]2)c[nH]1.O=C(O)C(F)(F)F.O=C(O)C(F)(F)F` [AGELIFERIN], the MIC in experiment [1] turned out to be 4.17 µg/mL; in experiment [2], 8.33 µg/mL; in experiment [3], 33.3 µg/mL. Also, the half-inhibitory concentration (IC50) in experiment [4] is greater than 50 µM.

Turning to `Nc1nc([C@@H]2c3[nH]c(N)nc3C[C@H](CNC(=O)c3cc(Br)c[nH]3)[C@H]2CNC(=O)c2cc(Br)c(Br)[nH]2)c[nH]1` [BROMOAGELIFERIN], the values for the MIC in experiment [1], in experiment [2] and in experiment [3] were 2.08 µg/mL (≈ 2.97 µM), 2.08 µg/mL (≈ 2.97 µM) and 16.7 µg/mL (≈ 23.9 µM), respectively. Further, the 50% inhibitory concentration (IC50) in experiment [4] is greater than 50 µM.

As for `Nc1nc([C@H](CCNC(=O)c2cc(Br)c(Br)[nH]2)c2[nH]c(N)nc2/C=C/CNC(=O)c2cc(Br)c(Br)[nH]2)c[nH]1` [NAGELAMIDE A], the figures for the MIC in experiment [1], in experiment [2] and in experiment [3] were 2.08 µg/mL (≈ 2.67 µM), 16.7 µg/mL (≈ 21.5 µM) and 33.3 µg/mL (≈ 42.8 µM), respectively. In experiment [4], this compound displayed an IC50 of 48 µM.

Regarding `Nc1nc([C@@H](c2[nH]c(N)nc2/C=C/CNC(=O)c2cc(Br)c(Br)[nH]2)[C@H](O)CNC(=O)c2cc(Br)c(Br)[nH]2)c[nH]1` [NAGELAMIDE B], the MIC in experiment [1] amounted to 4.17 µg/mL (≈ 5.25 µM); in experiment [2] it was 33.3 µg/mL (≈ 41.9 µM); in experiment [3], 33.3 µg/mL (≈ 41.9 µM). In addition, in experiment [4], the IC50 was greater than 50 µM.

Take `Nc1nc(/C(=C/CNC(=O)c2cc(Br)c(Br)[nH]2)c2[nH]c(N)nc2/C=C/CNC(=O)c2cc(Br)c(Br)[nH]2)c[nH]1` [NAGELAMIDE C]: the MIC stood at 4.17 µg/mL (≈ 5.37 µM) in experiment [1], 33.3 µg/mL (≈ 42.9 µM) in experiment [2] and 33.3 µg/mL (≈ 42.9 µM) in experiment [3]. The compound further yielded an IC50 in experiment [4] greater than 50 µM.

Take `Nc1nc([C@H](CCNC(=O)c2cc(Br)c(Br)[nH]2)c2[nH]c(N)nc2CCCNC(=O)c2cc(Br)c(Br)[nH]2)c[nH]1` [NAGELAMIDE D]: the minimal inhibitory concentration (MIC) turned out to be 4.17 µg/mL (≈ 5.35 µM) in experiment [1], 33.3 µg/mL (≈ 42.7 µM) in experiment [2] and 33.3 µg/mL (≈ 42.7 µM) in experiment [3].

Regarding `Nc1nc([C@H]2c3[nH]c(N)nc3C[C@H](CNC(=O)c3cc(Br)c[nH]3)[C@H]2CNC(=O)c2cc(Br)c[nH]2)c[nH]1` [NAGELAMIDE E], the MIC came to 4.17 µg/mL (≈ 6.72 µM) in experiment [1], 16.7 µg/mL (≈ 26.9 µM) in experiment [2] and 33.3 µg/mL (≈ 53.7 µM) in experiment [3].

Take `Nc1nc([C@H]2c3[nH]c(N)nc3C[C@H](CNC(=O)c3cc(Br)c[nH]3)[C@H]2CNC(=O)c2cc(Br)c(Br)[nH]2)c[nH]1` [NAGELAMIDE F]: the minimal inhibitory concentration (MIC) in experiment [1] stood at 4.17 µg/mL (≈ 5.96 µM); in experiment [2], 16.7 µg/mL (≈ 23.9 µM); in experiment [3] it was 33.3 µg/mL (≈ 47.6 µM).

On to `Nc1nc([C@H]2c3[nH]c(N)nc3C[C@H](CNC(=O)c3cc(Br)c(Br)[nH]3)[C@H]2CNC(=O)c2cc(Br)c(Br)[nH]2)c[nH]1` [NAGELAMIDE G], for which the MIC in experiment [1] came to 2.08 µg/mL (≈ 2.67 µM); in experiment [2] it was 16.7 µg/mL (≈ 21.5 µM); in experiment [3] it was 33.3 µg/mL (≈ 42.8 µM). The IC50 in experiment [4] was found to be 13 µM.

In the case of `NC1=N/C(=N\CCS(=O)(=O)O)C(/C=C/CNC(=O)c2cc(Br)c(Br)[nH]2)(c2[nH]c(N)nc2/C=C/CNC(=O)c2cc(Br)c(Br)[nH]2)N1` (stereo unspecified) [NAGELAMIDE H], the minimal inhibitory concentration (MIC) was 16.7 µg/mL (≈ 18.6 µM) in experiment [1], 33.3 µg/mL (≈ 37 µM) in experiment [2] and greater than 33.3 µg/mL in experiment [3]. In experiment [4], this compound returned an IC50 of 46 µM.

With `Cl.Cl.Nc1ncc([C@H]2[C@H](CNC(=O)c3cc(Br)c[nH]3)[C@@H](CNC(=O)c3cc(Br)c[nH]3)[C@@H]2c2cnc(N)[nH]2)[nH]1` [SCEPTRIN HYDROCHLORIDE], the MIC in experiment [1] came to 4.07 µg/mL; in experiment [2], 8.33 µg/mL; in experiment [3], 33.3 µg/mL. For the same compound, inhibition in experiment [4] was half-maximal at 50 µM (IC50).
